Measured values of several laboratories.
Lines come from different studies, so protocols differ.
Organism: Acinetobacter baumannii
Observed: microbial growth

SMILES	technique	strain	time	MIC
CNC(C)C1CCC(N)C(OC2C(N)CC(N)C(OC3OCC(C)(O)C(NC)C3O)C2O)O1 (stereo not shown)	broth dilution	ATCCBAA1605	–	> 64 µg/mL
Nc1nc(-c2ccc3nc(-c4cc(C(F)(F)F)cc(C(F)(F)F)c4)[nH]c3c2)c[nH]1	broth dilution	AB5075	–	50 µM
N[C@@H](Cc1c[nH]c2ccc(Cl)cc12)C(=O)O	–	ATCC17978	18 h	> 200 µM
CCCCCCC#Cc1cncc(-c2nnc(SCc3cc([N+](=O)[O-])cc([N+](=O)[O-])c3)n2CCOC2OC(CN)C(O)C2O)c1 (stereo not shown)	broth dilution	ATCC17978	–	64 µg/mL
[H]/N=C(\N/C(=N/[H])NCCCCCCNC(=N)NC(=N)Nc1ccc(Cl)cc1)Nc1ccc(Cl)cc1	–	ATCC17978	–	8 µM
CCCCCCC#Cc1cncc(-c2nnc(SCc3ccc([N+](=O)[O-])o3)n2CCCN)c1	broth dilution	ATCC17978	–	32 µg/mL
C[C@@H](O)[C@H]1C(=O)N2C(C(=O)O)=C(S[C@@H]3CN[C@H](C(=O)N(C)C)C3)[C@H](C)[C@H]12	broth dilution	ATCC19606	–	0.5 µg/mL
CCCCCCCCN=c1ccn(CCCCCCCCCCn2ccc(=NCCCCCCCC)cc2)cc1	–	ATCC17978	–	1 µM
CCCCCCC#Cc1cncc(-c2nnc(SCc3cc([N+](=O)[O-])cc([N+](=O)[O-])c3)n2C2CCNCC2)c1	broth dilution	ATCC17978	–	64 µg/mL
CC1(C)S[C@@H]2[C@H](NC(=O)[C@H](N)c3ccccc3)C(=O)N2[C@H]1C(=O)O	broth dilution	ATCCBAA1605	–	> 64 µg/mL
